Measurements: ChEMBL document CHEMBL1122544, “Azasteroids as inhibitors of rat prostatic 5 alpha-reductase” (J Med Chem, 1984)

target: T1, 3-oxo-5-alpha-steroid 4-dehydrogenase 1 (Rattus norvegicus) (UniProt P24008); experiment: In vitro inhibitory activity against rat prostatic 5-alpha-reductase (150 ng/tube)
T1 sequence (whole entry): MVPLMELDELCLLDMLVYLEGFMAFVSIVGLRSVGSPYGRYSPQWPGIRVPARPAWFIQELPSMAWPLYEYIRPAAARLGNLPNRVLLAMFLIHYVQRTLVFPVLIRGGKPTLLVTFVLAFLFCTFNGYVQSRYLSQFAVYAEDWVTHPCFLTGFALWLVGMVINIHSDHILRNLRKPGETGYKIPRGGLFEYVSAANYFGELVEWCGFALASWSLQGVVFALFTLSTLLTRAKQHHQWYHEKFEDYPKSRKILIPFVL
Procedure, shortened: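 Rat prostatic enzyme preparation incubated with radioactive T and excess NADPH in 0.21 mL medium; 150 ng steroid per incubation (approx. 2 μM). Read-out is percent prevention of [³H]T conversion to [³H]DHT vs. control incubation without inhibitor. Duplicate assays, progesterone (150 ng) or a reference azasteroid (25 ng) as positive controls; most values single, separate determinations, approximate.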

SMILES	inhibition [%]
COC(=O)CCC(C)[C@H]1CC[C@H]2[C@@H]3CCC4N(C)C(=O)CC[C@]4(C)[C@H]3CC[C@]12C (some centres not stated)	84
CC12CCC(=O)NC1CCC1C2CCC2(C)C1CC[C@@H]2O (some centres not stated)	57
CCN(CC)C(=O)[C@H]1CC[C@H]2[C@@H]3CC[C@H]4N(C)C(=O)CC[C@]4(C)[C@H]3CC[C@]12C	99
CCN(CC)C(=O)[C@H]1CC[C@H]2[C@@H]3CC[C@H]4N(C)C(=O)C=C[C@]4(C)[C@H]3CC[C@]12C	63
CN1C(=O)CCC2(C)C3CCC4(C)C(CC[C@@H]4CN)C3CCC12 (some centres not stated)	80
CN1C(=O)CC[C@@]2(C)C1CC[C@@H]1[C@@H]2CC[C@@]2(C)[C@H]1CC[C@@]21CCCO1 (some centres not stated)	81
CCNC(=O)[C@H]1CCC2C3CCC4N(C)C(=O)CCC4(C)C3CCC21C (some centres not stated)	83
CC(=O)O[C@H]1CCC2C3CC[C@H]4CC(=O)NCCC4(C)C3CCC21C (some centres not stated)	0
CN1C(=O)CCC2(C)C3CCC4(C)C(CC[C@@H]4C(N)=O)C3CCC12 (some centres not stated)	91
CC(CO)[C@H]1CC[C@H]2[C@@H]3CCC4N(C)C(=O)CC[C@]4(C)[C@H]3CC[C@]12C (some centres not stated)	100
CC(=O)N[C@H]1CCC2C3CCC4N(C)C(=O)CCC4(C)C3CCC21C (some centres not stated)	76
CC(=O)N[C@@H]1CC[C@H]2[C@@H]3CCC4N(C)C(=O)CC[C@]4(C)[C@H]3CC[C@]12C (some centres not stated)	87
CC12COC(=O)C=C1CCC1C2CCC2(C)C1CC[C@]2(C)O (some centres not stated)	8
CC(C(=O)O)[C@H]1CC[C@H]2[C@@H]3CCC4N(C)C(=O)CC[C@]4(C)[C@H]3CC[C@]12C (some centres not stated)	96
CCN(CC)C(=O)/C=C1\CC[C@H]2[C@@H]3CCC4N(C)C(=O)CC[C@]4(C)[C@H]3CC[C@]12C (some centres not stated)	100
CCN(CC)C(=O)[C@H]1CCC2C3CCC4N(C)/C(=N/O)CCC4(C)C3CCC21C (some centres not stated)	77
CCN(CC)C(=O)[C@H]1CCC2C3CCC4N(C)CCCC4(C)C3CCC21C (some centres not stated)	44
CC(=O)[C@H]1CCC2C3CCC4N(C)C(=O)CCC4(C)C3CCC21C (some centres not stated)	100
CCN(CC)C(=O)[C@H]1CCC2C3CCC4N(C)C(=S)CCC4(C)C3CCC21C (some centres not stated)	50
CCN(CC)C(=O)[C@H]1CC[C@H]2[C@@H]3CC[C@@H]4N(C)C(=O)CC[C@]4(C)[C@H]3CC[C@]12C	7
CCN(CC)C(=O)[C@H]1CC[C@H]2[C@@H]3CC[C@@H]4NC(=O)CC[C@]4(C)[C@H]3CC[C@]12C	95

SMILES	inhibition [%]
CN1C(=O)CC[C@@]2(C)C1CC[C@H]1[C@@H]3CC[C@H](O)[C@@]3(C)CC[C@@H]12 (some centres not stated)	72
CN1C(=O)CCC2(C)C1=CCC1C2CCC2(C)C1CC[C@@H]2O (some centres not stated)	36
CC(=O)O[C@H]1CCC2C3CC[C@H]4NC(=O)CCCC4(C)C3CCC21C (some centres not stated)	94
CCN(CC)C(=O)[C@H]1CCC2C3CCC4N(NC)C(=O)CCC4(C)C3CCC21C (some centres not stated)	24
CCN(CC)C(=O)C[C@H]1CC[C@H]2[C@@H]3CCC4N(C)C(=O)CC[C@]4(C)[C@H]3CC[C@]12C (some centres not stated)	97
CCN(CC)C(=O)[C@H]1CCC2C3CCC4N(C)/C(=N\C)CCC4(C)C3CCC21C (some centres not stated)	49
CCN(CC)C(=O)[C@H]1CCC2C3CCC4N(CCO)C(=O)CCC4(C)C3CCC21C (some centres not stated)	0
CCN(CC)C(=O)[C@H]1CCC2C3CCC4N(C)C(=O)/C(=C/O)CC4(C)C3CCC21C (some centres not stated)	48
CN1C(=O)CCC2C3CCC4(C)C(CC[C@@H]4O)C3CCC21 (some centres not stated)	81
CC(=O)[C@H]1CC[C@H]2[C@@H]3CC[C@H]4CS(=O)(=O)C[C@]4(C)[C@H]3CC[C@]12C (stereo in doubt; 42)	13
CC(=O)O[C@H]1CCC2C3CC[C@H]4CNC(=O)CC4(C)C3CCC21C (some centres not stated)	0
CC(O)[C@H]1CC[C@H]2[C@@H]3CCC4N(C)C(=O)CC[C@]4(C)[C@H]3CC[C@]12C (some centres not stated)	100
CC(=O)O[C@H]1CCC2C3CC[C@H]4CN(C(C)=O)CCC4(C)C3CCC21C (some centres not stated)	33
CCCCCCCCNC(=O)[C@H]1CCC2C3CCC4N(C)C(=O)CCC4(C)C3CCC21C (some centres not stated)	100
COC(=O)[C@H]1CCC2C3CC[C@H]4CC(=O)OCC4(C)C3CCC21C (some centres not stated)	0
CCN(CC)C(=O)[C@H]1CC[C@H]2[C@@H]3CC[C@H]4NC(=O)C=C[C@]4(C)[C@H]3CC[C@]12C	74
CN1C(=O)CC[C@@]2(C)C1CC[C@H]1[C@@H]3CC[C@H](C(=O)O)[C@@]3(C)CC[C@@H]12 (some centres not stated)	90
CC(=O)O[C@H]1CCC2C3CC[C@H]4CNC(=O)CCC4(C)C3CCC21C (some centres not stated)	0
CCN(CC)C(=O)[C@H]1CCC2C3CCC4N(c5ccccc5)C(=O)CCC4(C)C3CCC21C (some centres not stated)	5
CCN(CC)C(=O)CCC(C)[C@H]1CC[C@H]2[C@@H]3CCC4N(C)C(=O)CC[C@]4(C)[C@H]3CC[C@]12C (some centres not stated)	100
CC(=O)[C@H]1CCC2C3CCC4NC(=O)CCC4(C)C3CCC21C (some centres not stated)	100

SMILES	inhibition [%]
CCN(CC)C(=O)[C@H]1CCC2C3CCC4N(C)C(=O)CC4(C)C3CCC21C (some centres not stated)	7
CC(=O)[C@H]1CC[C@H]2[C@@H]3CC[C@H]4CS(=O)(=O)C[C@]4(C)[C@H]3CC[C@]12C (stereo in doubt; 44)	13
CC(O)[C@@]1(O)CC[C@H]2[C@@H]3CCC4N(C)C(=O)CC[C@]4(C)[C@H]3CC[C@@]21C (some centres not stated)	100
CC(=O)O[C@H]1CCC2C3CC[C@H]4CC(=O)NCC4(C)C3CCC21C (some centres not stated)	35
CCN(CC)C(=O)[C@H]1CCC2C3CCC4N(C)C(=N)CCC4(C)C3CCC21C (some centres not stated)	22
CCN(CC)C(=O)[C@H]1CCC2C3CC[C@H]4N(C)C(=O)[C@@H](C)CC4(C)C3CCC21C (some centres not stated)	99
CCCCCCCCCC[C@H]1CCC2C3CCC4N(C)C(=O)CCC4(C)C3CCC21C (some centres not stated)	7
C[C@]12CCC(=O)NC1CC[C@@H]1[C@@H]2CC[C@@]2(C)[C@H]1CC[C@@]21CCCO1 (some centres not stated)	68
COC(=O)[C@H]1CCC2C3CCC4N(C)C(=O)CCC4(C)C3CCC21C (some centres not stated)	96
CCN(CC)C(=O)[C@H]1CCC2C3CCC4N(C)C(=O)C5OC5C4(C)C3CCC21C (some centres not stated)	19
CCN1C(=O)CC[C@@]2(C)C1CC[C@@H]1[C@@H]2CC[C@@]2(C)[C@H]1CC[C@@]21CCCO1 (some centres not stated)	27
CCN(CC)C(=O)C(C)[C@H]1CC[C@H]2[C@@H]3CCC4N(C)C(=O)CC[C@]4(C)[C@H]3CC[C@]12C (some centres not stated)	83
CC12CCNC(=O)C1CCC1C2CCC2(C)C1CC[C@@H]2O (some centres not stated)	0
CCN(CC)C(=O)[C@H]1CCC2C3CC[C@H]4N(C)C(=O)[C@H](O)CC4(C)C3CCC21C (some centres not stated)	46
CCOC(=O)C[C@H]1CC[C@H]2[C@@H]3CC[C@H]4N(C)C(=O)CC[C@]4(C)[C@H]3CC[C@]12C	88
CCN(CC)C(=O)[C@H]1CCC2C3CCC4N(C)C(=O)C(=O)CC4(C)C3CCC21C (some centres not stated)	78
CC(C)N(C(=O)[C@H]1CC[C@H]2[C@@H]3CCC4N(C)C(=O)CC[C@]4(C)[C@H]3CC[C@]12C)C(C)C (some centres not stated)	100
CC(=O)[C@H]1CC[C@H]2[C@@H]3CC[C@H]4CS(=O)(=O)C[C@]4(C)[C@H]3CC[C@]12C (stereo in doubt; 43)	13
CC(CCC(=O)O)[C@H]1CC[C@H]2[C@@H]3CCC4N(C)C(=O)CC[C@]4(C)[C@H]3CC[C@]12C (some centres not stated)	88
CN1C(=O)CCC2(C)C3CCC4(C)/C(=C/C(=O)O)CCC4C3CCC12 (configuration not stated)	92
